From ChEMBL document CHEMBL1131231, “New azole antifungals. 2. Synthesis and antifungal activity of heterocyclecarboxamide derivatives of 3-amino-2-aryl-1-azolyl-2-butanol” (1998)
≈ marks a conversion by molar mass, not a printed value.

How the values were obtained:
[1] = The compound was tested in vitro for antifungal activity against 10 yeasts.; format: functional
Summary of the method: (§1)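 Agar dilution on Kimmig's agar with 0.5% glycerol; ATCC or clinical isolates, inocula at 10⁵ cfu/mL. Drugs from 800 μg/mL stock in 50% ethanol, 2-fold serial dilutions 80 to 0.03 μg/mL in plates. Incubated 25 °C, 48 h for yeasts, 120 h for filamentous fungi. Value is geometric mean of MICs (μg/mL); >80 taken as 160, ≤0.03 as 0.03.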

[2] = The compound was tested in vitro for antifungal activity against 6 filamentous fungi.; format: functional; summary of the method: as §1
[3] = tested on: Candida albicans; test: In vivo antifungal activity against murine candidosis model after peroral administration with 1 mg/kg at various time intervals. (percent protection for 100% mortality with fluconazole-treated group.); format: functional; settings: route oral
Summary of the method: (§2)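 Male mice, groups of 10, infected iv with 0.2 mL Candida albicans at (2–8) × 10⁷ cfu/mL. Oral suspension in 1% Tween + 0.2% carboxymethylcellulose in water, given 1, 4 and 24 h post-infection; vehicle controls and a fluconazole group at the same dose. Survival scored on days 1, 2, 3, 5, 7, 9, reported as % surviving on the day untreated, or fluconazole-treated, mortality reached 100%.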

[4] = tested on: Candida albicans; test: In vivo antifungal activity against murine candidosis model after peroral administration with 1 mg/kg at various time intervals. (percent protection for 100% mortality with untreated group); format: functional; settings: route oral; summary of the method: as §2
[5] = tested on: Candida albicans; test: In vivo antifungal activity against murine candidosis model after peroral administration with 0.5 mg/kg at various time intervals. (percent protection for 100% mortality with untreated group); format: functional; settings: route oral; summary of the method: as §2
[6] = tested on: Candida albicans; test: In vivo antifungal activity against murine candidosis model after peroral administration with 0.5 mg/kg at various time intervals. (percent protection for 100% mortality with fluconazole-treated group.); format: functional; settings: route oral; summary of the method: as §2
[7] = In vivo antifungal activity against murine candidosis model after peroral administration with 1 mg/kg for 5 days.(percent protection for 100% mortality with untreated group); format: functional, Mus musculus; settings: route oral
Summary of the method: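 Second murine systemic Candida albicans model. Mice, n = 10 per group, dosed orally once daily for 5 days after infection. Animals observed for 65 days, with survival rate as read-out and vehicle controls included. Reported as % protection on the day of 100% mortality in the untreated group or in the fluconazole-treated group.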

| SMILES | MIC [1] [µg/mL] | MIC [2] [µg/mL] | Protection [3] [%] | Protection [4] [%] | Protection [5] [%] | Protection [6] [%] | Protection [7] [%] |
| --- | --- | --- | --- | --- | --- | --- | --- |
| C[C@@H](n1cnc2cc(-c3ccc(C(=N)NC#N)cc3)sc2c1=O)[C@](O)(Cn1cncn1)c1ccc(F)cc1F | 2.7 (≈ 4.94 µM) | 80 (≈ 146 µM) | <20 | 100 | – | – | – |
| Cc1nc(COc2ccc(Cl)cc2)sc1C(=O)N[C@H](C)[C@](O)(Cn1cncn1)c1ccc(F)cc1F | 0.6 (≈ 1.12 µM) | 2.9 (≈ 5.43 µM) | – | – | 30 | 0 | – |
| Cc1nc(-c2ccc(Br)cc2)sc1C(=O)N[C@H](C)[C@](O)(Cn1cncn1)c1ccc(F)cc1F | 0.6 (≈ 1.09 µM) | 1.8 (≈ 3.28 µM) | – | – | 100 | 90 | – |
| C[C@@H](NC(=O)c1cnn(-c2ccc(C(F)(F)F)cc2)c1C(F)(F)F)[C@](O)(Cn1cncn1)c1ccc(F)cc1F | 1.8 (≈ 3.13 µM) | 13 (≈ 22.6 µM) | 0 | 60 | – | – | – |
| Cc1c(C(=O)N[C@H](C)[C@](O)(Cn2cncn2)c2ccc(F)cc2F)cnn1-c1ccc(OC(F)(F)F)cc1 | 2.6 (≈ 4.85 µM) | 5.6 (≈ 10.4 µM) | 80 | 100 | – | – | – |
| Cc1c(C(=O)N[C@H](C)[C@](O)(Cn2cncn2)c2ccc(F)cc2F)cnn1-c1c(Cl)cccc1Cl | 21 (≈ 40.3 µM) | > 80 | 0 | 0 | – | – | – |
| C[C@@H](NC(=O)c1cnn(-c2ccc(Cl)cc2)c1C(F)(F)F)[C@](O)(Cn1cncn1)c1ccc(F)cc1F | 1.2 (≈ 2.22 µM) | 7.1 (≈ 13.1 µM) | 50 | 100 | – | – | – |
| Cc1c(C(=O)N[C@H](C)[C@](O)(Cn2cncn2)c2ccc(F)cc2F)cnn1-c1cc(Cl)cc(Cl)c1 | 19 (≈ 36.4 µM) | > 80 | 0 | 20 | – | – | – |
| Cc1c(C(=O)N[C@H](C)[C@](O)(Cn2cncn2)c2ccc(F)cc2F)cnn1-c1ccc(C(F)(F)F)cc1 | 1.7 (≈ 3.27 µM) | 13 (≈ 25 µM) | 80 | 100 | – | – | – |
| C[C@@H](n1cnc2cc(-c3ccc([N+](=O)[O-])cc3)sc2c1=O)[C@](O)(Cn1cncn1)c1ccc(F)cc1F | 5.9 (≈ 11.2 µM) | > 80 | 90 | 100 | – | – | – |
| C[C@@H](NC(=O)c1nnc(-c2ccc(Cl)cc2)o1)[C@](O)(Cn1cncn1)c1ccc(F)cc1F | 49 (≈ 103 µM) | > 80 | – | – | 10 | 0 | – |
| C[C@@H](n1cnc2cc(-c3ccc(C4=NCCO4)cc3)sc2c1=O)[C@](O)(Cn1cncn1)c1ccc(F)cc1F | 1.9 (≈ 3.46 µM) | > 80 | 20 | 100 | – | – | – |
| Cc1c(C(=O)N[C@H](C)[C@](O)(Cn2cncn2)c2ccc(F)cc2F)cnn1-c1ccc(Br)cc1 | 2 (≈ 3.76 µM) | 13 (≈ 24.5 µM) | 50 | 100 | – | – | – |
| Cc1c(C(=O)N[C@H](C)[C@](O)(Cn2cncn2)c2ccc(F)cc2F)cnn1-c1ccc(F)cc1F | 5.3 (≈ 10.9 µM) | 63 (≈ 129 µM) | 0 | 0 | – | – | – |
| Cc1c(C(=O)N[C@H](C)[C@](O)(Cn2cncn2)c2ccc(F)cc2F)cnn1-c1ccccc1Cl | 11 (≈ 22.6 µM) | > 80 | 0 | 0 | – | – | – |
| CC(C)c1c(C(=O)N[C@H](C)[C@](O)(Cn2cncn2)c2ccc(F)cc2F)cnn1-c1ccc(Cl)cc1 | 3.3 (≈ 6.41 µM) | > 80 | 0 | 60 | – | – | – |
| C[C@@H](NC(=O)c1cnn(-c2ccc(Cl)cc2)c1N)[C@](O)(Cn1cncn1)c1ccc(F)cc1F | 2.7 (≈ 5.53 µM) | 45 (≈ 92.2 µM) | 0 | 80 | – | – | – |
| CC(=O)ONC(=N)c1ccc(-c2cc3ncn([C@H](C)[C@](O)(Cn4cncn4)c4ccc(F)cc4F)c(=O)c3s2)cc1 | 3.7 (≈ 6.38 µM) | 36 (≈ 62.1 µM) | 0 | 60 | – | – | – |
| C[C@@H](n1cnc2cc(-c3ccc(F)cc3)sc2c1=O)[C@](O)(Cn1cncn1)c1ccc(F)cc1F | 0.4 (≈ 0.804 µM) | 2.2 (≈ 4.42 µM) | 100 | 100 | – | – | – |
| C[C@@H](NC(=O)c1cnn(-c2ccc(Cl)cc2)c1)[C@](O)(Cn1cncn1)c1ccc(F)cc1F | 1.9 (≈ 4.02 µM) | > 80 | 50 | 100 | – | – | – |
| CSc1ccc(-c2cc3ncn([C@H](C)[C@](O)(Cn4cncn4)c4ccc(F)cc4F)c(=O)c3s2)cc1 | 5.5 (≈ 10.5 µM) | > 80 | 0 | 30 | – | – | – |

| SMILES | MIC [1] [µg/mL] | MIC [2] [µg/mL] | Protection [3] [%] | Protection [4] [%] | Protection [5] [%] | Protection [6] [%] | Protection [7] [%] |
| --- | --- | --- | --- | --- | --- | --- | --- |
| Cc1c(S(=O)(=O)c2ccc(Cl)cc2)csc1C(=O)N[C@H](C)[C@](O)(Cn1cncn1)c1ccc(F)cc1F | 1.6 (≈ 2.82 µM) | 11 (≈ 19.4 µM) | 0 | 70 | – | – | – |
| Cc1c(C(=O)N[C@H](C)[C@](O)(Cn2cncn2)c2ccc(F)cc2F)cnn1-c1ccc(Cl)cc1 | 1.8 (≈ 3.7 µM) | 16 (≈ 32.9 µM) | 60 | 80 | – | – | – |
| Cc1cc2ncc(C(=O)N[C@H](C)[C@](O)(Cn3cncn3)c3ccc(F)cc3F)c(C)n2n1 | 70 (≈ 159 µM) | > 80 | 0 | 20 | – | – | – |
| Cc1nc(-c2ccc(Cl)cc2)sc1C(=O)N[C@H](C)[C@](O)(Cn1cncn1)c1ccc(F)cc1F | 0.8 (≈ 1.59 µM) | 1.2 (≈ 2.38 µM) | – | – | 100 | 100 | – |
| C[C@@H](n1cnc2cc(-c3ccc(C(=N)NO)cc3)sc2c1=O)[C@](O)(Cn1cncn1)c1ccc(F)cc1F | 2.4 (≈ 4.46 µM) | > 80 | 0 | 90 | – | – | – |
| Cc1nc(-c2ccc(C#N)cc2)sc1C(=O)N(C)[C@H](C)[C@](O)(Cn1cncn1)c1ccc(F)cc1F | 0.8 (≈ 1.57 µM) | 4.5 (≈ 8.85 µM) | – | – | 100 | 100 | – |
| C[C@@H](n1cnc2cc(-c3ccc(C(N)=O)cc3)sc2c1=O)[C@](O)(Cn1cncn1)c1ccc(F)cc1F | 1.3 (≈ 2.49 µM) | 45 (≈ 86.1 µM) | 20 | 100 | – | – | – |
| C[C@@H](NC(=O)c1cnn(-c2ccc(Cl)cc2)c1C1CC1)[C@](O)(Cn1cncn1)c1ccc(F)cc1F | 1.8 (≈ 3.51 µM) | > 80 | 0 | 100 | – | – | – |
| COc1ccc(-n2ncc(C(=O)N[C@H](C)[C@](O)(Cn3cncn3)c3ccc(F)cc3F)c2C)cc1 | 6.1 (≈ 12.6 µM) | 23 (≈ 47.7 µM) | 0 | 0 | – | – | – |
| C[C@@H](NC(=O)c1cnn(-c2ccc(Cl)cc2)c1C(C)(C)C)[C@](O)(Cn1cncn1)c1ccc(F)cc1F | 4.6 (≈ 8.7 µM) | > 80 | 0 | 0 | – | – | – |
| C[C@@H](NC(=O)c1csc(-c2ccc(Cl)cc2)n1)[C@](O)(Cn1cncn1)c1ccc(F)cc1F | 4.5 (≈ 9.18 µM) | > 80 | – | – | 0 | 0 | – |
| CC(=O)ONC(=N)c1ccc(-c2nc(C)c(C(=O)N[C@H](C)[C@](O)(Cn3cncn3)c3ccc(F)cc3F)s2)cc1 | 14 (≈ 24.6 µM) | 45 (≈ 79 µM) | – | – | 70 | 0 | – |
| C[C@@H](n1cnc2cc(-c3ccc(S(C)(=O)=O)cc3)sc2c1=O)[C@](O)(Cn1cncn1)c1ccc(F)cc1F | 2.3 (≈ 4.12 µM) | > 80 | 0 | 40 | – | – | – |
| Cc1nn(-c2ccc(Cl)cc2)c(C)c1C(=O)N[C@H](C)[C@](O)(Cn1cncn1)c1ccc(F)cc1F | 1.5 (≈ 2.99 µM) | 8.9 (≈ 17.8 µM) | 20 | 90 | – | – | – |
| Cc1c(C(=O)N[C@H](C)[C@](O)(Cn2cncn2)c2ccc(F)cc2F)cnn1-c1cccc(C(F)(F)F)c1 | 4.6 (≈ 8.84 µM) | 20 (≈ 38.4 µM) | 0 | 100 | – | – | – |
| CCCc1c(C(=O)N[C@H](C)[C@](O)(Cn2cncn2)c2ccc(F)cc2F)cnn1-c1ccc(Cl)cc1 | 1.9 (≈ 3.69 µM) | 36 (≈ 69.9 µM) | 0 | 100 | – | – | – |
| Cc1c(C(=O)N[C@H](C)[C@](O)(Cn2cncn2)c2ccc(F)cc2F)cnc2cc(-c3ccc(Cl)cc3)nn12 | 1.4 (≈ 2.6 µM) | 6.3 (≈ 11.7 µM) | 0 | 100 | – | – | – |
| Cc1nc(-c2ccc(Cl)cc2)oc1C(=O)N[C@H](C)[C@](O)(Cn1cncn1)c1ccc(F)cc1F | 3.7 (≈ 7.58 µM) | 40 (≈ 82 µM) | – | – | 40 | 0 | – |
| Cc1nc(-c2ccc(Cl)cc2)n(C)c1C(=O)N[C@H](C)[C@](O)(Cn1cncn1)c1ccc(F)cc1F | 2.6 (≈ 5.19 µM) | 18 (≈ 35.9 µM) | – | – | 100 | 0 | – |
| OC(Cn1cncn1)(Cn1cncn1)c1ccc(F)cc1F [FLUCONAZOLE] | 30 (≈ 98 µM) | > 80 | – | – | 100 | – | 100 |
| CCC(C)n1ncn(-c2ccc(N3CCN(c4ccc(OC[C@@H]5CO[C@@](Cn6cncn6)(c6ccc(Cl)cc6Cl)O5)cc4)CC3)cc2)c1=O (stereo partly drawn) [ITRACONAZOLE] | 5.2 (≈ 7.37 µM) | 63 (≈ 89.3 µM) | – | – | 0 | 0 | – |
